Laboratory results published in ChEMBL document CHEMBL1141070, “Synthesis and biological activity of flurbiprofen analogues as selective inhibitors of beta-amyloid(1)(-)(42) secretion” (J Med Chem, 2005).

Key:
[1] = target: Cytochrome P450 2C9 (Homo sapiens, UniProt P11712); assay: Interaction with human cytochrome P450 isoform 2C9 expressed in baculovirus-insect cells; assay type: ADME
Outline: (§1)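 Microsomes from baculovirus-insect cells expressing human CYP1A2, 2C9, 2C19, 2D6 or 3A4. Compound serially diluted with an NADPH-regenerating mix (16.3 μM NADP+, 0.83 mM glucose-6-phosphate, 0.83 mM MgCl2, 0.4 U/mL G6PDH). Pre-warmed 10 min at 37 °C, then isoform-specific substrate added in 0.35 M potassium phosphate pH 7.4. Fluorometric read-out; IC50 by nonlinear regression.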

[2] = Concentration ratio in cerebrospinal fluid and plasma; details: rat
[3] = target: T1, Amyloid-beta precursor protein (Homo sapiens, UniProt P05067); assay: Inhibitory concentration against beta-amyloid-42 (Abeta42) secretion was evaluated in human neuroglioma cells (H4-APP695NL); assay type: functional, cell-based
Outline: (§2)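 H4-APP695NL human neuroglioma cells (APP695 Swedish K595N/M596L) seeded at 2 × 10^5/well and grown 24 h to confluence. Increasing compound concentrations added overnight; DMSO 1% as vehicle. Supernatant Aβ42 or Aβ40 measured by electrochemiluminescence immunoassay: biotinylated 4G8 plus C-terminus-specific rabbit antibodies, captured on streptavidin beads.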
Target sequence in this assay (P05067 18-770 limits assumed): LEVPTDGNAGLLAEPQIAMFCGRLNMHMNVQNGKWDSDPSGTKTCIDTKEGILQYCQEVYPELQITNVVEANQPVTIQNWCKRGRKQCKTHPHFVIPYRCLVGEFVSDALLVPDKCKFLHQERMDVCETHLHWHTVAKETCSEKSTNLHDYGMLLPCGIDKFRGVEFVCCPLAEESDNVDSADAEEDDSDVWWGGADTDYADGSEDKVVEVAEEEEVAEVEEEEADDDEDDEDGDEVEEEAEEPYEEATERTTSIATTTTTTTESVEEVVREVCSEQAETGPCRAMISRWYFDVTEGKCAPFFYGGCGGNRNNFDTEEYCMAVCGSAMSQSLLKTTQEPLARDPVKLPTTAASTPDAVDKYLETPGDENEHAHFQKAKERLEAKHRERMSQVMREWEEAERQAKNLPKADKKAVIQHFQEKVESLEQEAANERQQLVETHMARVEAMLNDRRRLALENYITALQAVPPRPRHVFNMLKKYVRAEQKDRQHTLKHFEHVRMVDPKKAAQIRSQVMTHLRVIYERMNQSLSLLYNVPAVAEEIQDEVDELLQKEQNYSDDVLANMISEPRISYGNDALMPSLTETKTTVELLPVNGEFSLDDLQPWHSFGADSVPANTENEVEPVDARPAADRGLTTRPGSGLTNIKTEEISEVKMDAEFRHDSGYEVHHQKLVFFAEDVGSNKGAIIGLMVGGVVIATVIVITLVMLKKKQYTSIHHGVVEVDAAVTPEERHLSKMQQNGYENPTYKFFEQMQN

[4] = target: T2, Prostaglandin G/H synthase 1 (Rattus norvegicus) (UniProt Q63921); assay: Percent inhibition against cyclooxygenase-1 at 100 uM in rat blood
T2 sequence (whole entry): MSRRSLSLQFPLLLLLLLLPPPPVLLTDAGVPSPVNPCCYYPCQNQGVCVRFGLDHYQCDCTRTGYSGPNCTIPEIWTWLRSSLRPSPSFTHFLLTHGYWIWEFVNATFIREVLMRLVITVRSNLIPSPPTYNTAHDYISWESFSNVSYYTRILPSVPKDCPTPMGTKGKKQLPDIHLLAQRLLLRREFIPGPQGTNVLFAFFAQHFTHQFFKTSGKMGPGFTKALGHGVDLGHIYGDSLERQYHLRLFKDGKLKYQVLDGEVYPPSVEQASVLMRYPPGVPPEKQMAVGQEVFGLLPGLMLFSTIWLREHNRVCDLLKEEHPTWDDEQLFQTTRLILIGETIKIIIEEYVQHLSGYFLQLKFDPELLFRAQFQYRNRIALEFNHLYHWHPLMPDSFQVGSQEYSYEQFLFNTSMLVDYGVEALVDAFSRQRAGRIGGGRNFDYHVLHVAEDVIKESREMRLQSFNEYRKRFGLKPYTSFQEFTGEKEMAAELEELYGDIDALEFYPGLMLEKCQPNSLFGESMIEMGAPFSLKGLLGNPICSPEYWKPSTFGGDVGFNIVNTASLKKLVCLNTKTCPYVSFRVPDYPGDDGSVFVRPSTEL
Outline: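 Fresh rat whole blood preincubated 1 h at 37 °C with compound (100 μM) or DMSO (0.3% final). Stimulated 30 min with A23187 calcium ionophore; plasma thromboxane B2 measured by radioimmunoassay.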

[5] = Intestinal drug absorption was estimated in vitro using human colon adenocarcinoma (Caco-2) cell monolayers; assay type: ADME
Outline: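 Caco-2 monolayers on polycarbonate Transwell inserts, 2 h at 37 °C. Apical and basolateral solutions analysed by LC-MS/MS (SRM). Papp = Cb·Vb/(C0·A·t).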

[6] = target: Cytochrome P450 3A4 (Homo sapiens, UniProt P08684); assay: Interaction with human cytochrome P450 isoform 3A4 expressed in baculovirus-insect cells; assay type: ADME
Outline: (§3)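 Supersome microsomes from baculovirus-insect cells expressing human CYP1A2, 2C9, 2C19, 2D6 or 3A4 were used with isoform-specific fluorogenic substrates. Compounds were serially diluted with an NADP⁺/glucose-6-phosphate regenerating system in 0.35 M potassium phosphate, pH 7.4. Plates were prewarmed 10 min at 37 °C, reactions stopped with acetonitrile/Tris, and fluorescence read. IC50 was obtained by nonlinear regression.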

[7] = target: Cytochrome P450 2D6 (Homo sapiens, UniProt P10635); assay: Interaction with human cytochrome P450 isoform 2D6 expressed in baculovirus-insect cells; assay type: ADME; outline: as §3
[8] = target: Cytochrome P450 2C19 (Homo sapiens, UniProt P33261); assay: Interaction with human cytochrome P450 isoform 2C19 expressed in baculovirus-insect cells; assay type: ADME; outline: as §1
[9] = target: T1, Amyloid-beta precursor protein; assay: (§4) Concentration required to inhibit A beta 40 peptide 100 uM; outline: as §2
Target sequence in this assay (P05067 whole entry): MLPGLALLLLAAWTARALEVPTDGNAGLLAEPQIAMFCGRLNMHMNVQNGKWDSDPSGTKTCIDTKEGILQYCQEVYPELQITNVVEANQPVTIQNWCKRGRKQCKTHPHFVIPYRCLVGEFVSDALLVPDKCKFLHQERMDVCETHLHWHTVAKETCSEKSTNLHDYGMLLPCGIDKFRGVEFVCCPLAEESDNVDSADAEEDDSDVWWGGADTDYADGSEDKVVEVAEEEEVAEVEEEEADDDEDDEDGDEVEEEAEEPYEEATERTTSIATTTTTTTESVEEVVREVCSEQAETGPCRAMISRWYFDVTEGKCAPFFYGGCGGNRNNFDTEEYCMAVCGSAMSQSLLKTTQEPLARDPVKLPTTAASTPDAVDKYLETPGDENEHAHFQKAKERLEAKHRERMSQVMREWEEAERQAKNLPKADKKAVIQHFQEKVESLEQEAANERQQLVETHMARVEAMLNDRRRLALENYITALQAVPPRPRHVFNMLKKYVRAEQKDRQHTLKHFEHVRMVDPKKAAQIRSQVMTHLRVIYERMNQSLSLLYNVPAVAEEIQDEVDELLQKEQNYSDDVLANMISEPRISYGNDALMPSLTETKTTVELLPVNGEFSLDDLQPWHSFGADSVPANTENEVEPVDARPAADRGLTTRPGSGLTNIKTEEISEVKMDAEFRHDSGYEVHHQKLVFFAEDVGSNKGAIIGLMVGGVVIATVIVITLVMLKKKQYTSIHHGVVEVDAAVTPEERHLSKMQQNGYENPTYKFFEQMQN

[10] = In vivo steady state metabolic clearance of the compound; details: rat
[11] = target: T1, Amyloid-beta precursor protein; details: at 100 µM
Target sequence in this assay (P05067 whole entry): as above

[12] = target: CYP2C19 (Homo sapiens, UniProt P33261); assay: Interaction with human cytochrome P450 isoform 2C19 expressed in baculovirus-insect cells at 100 uM; assay type: ADME; outline: as §1
[13] = target: T1, Amyloid-beta precursor protein; assay: as §4; remark: listed apart in the source
Target sequence in this assay (P05067 whole entry): as above

[14] = target: T3, Prostaglandin G/H synthase 1 (Rattus norvegicus, UniProt Q63921); assay: Concentration required to inhibit cyclooxygenase-1 in rat blood
T3 sequence (Q63921 whole entry): T2 sequence (whole entry)
Outline: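 Fresh rat whole blood was preincubated 1 h at 37 °C with compound (100 μM or a concentration series; DMSO 0.3% final). It was then stimulated 30 min with the Ca²⁺ ionophore A23187. Thromboxane B2 in the plasma was measured by radioimmunoassay.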

Chain of Cytochrome P450 2C19 (P33261 whole entry, canonical isoform): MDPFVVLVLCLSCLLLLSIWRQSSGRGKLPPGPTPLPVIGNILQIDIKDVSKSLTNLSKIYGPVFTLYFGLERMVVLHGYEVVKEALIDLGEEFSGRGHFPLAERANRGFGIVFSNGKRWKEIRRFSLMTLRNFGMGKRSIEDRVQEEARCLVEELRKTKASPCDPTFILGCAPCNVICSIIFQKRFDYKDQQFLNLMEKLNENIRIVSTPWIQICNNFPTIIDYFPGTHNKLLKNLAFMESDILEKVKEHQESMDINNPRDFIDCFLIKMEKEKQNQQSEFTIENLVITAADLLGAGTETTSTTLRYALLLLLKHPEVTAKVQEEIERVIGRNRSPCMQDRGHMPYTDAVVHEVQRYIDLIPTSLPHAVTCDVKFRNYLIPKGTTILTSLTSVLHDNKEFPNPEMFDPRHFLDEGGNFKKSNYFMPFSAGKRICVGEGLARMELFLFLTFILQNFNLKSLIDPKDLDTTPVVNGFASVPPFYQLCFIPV
Chain of Cytochrome P450 3A4 (P08684 whole entry, canonical isoform): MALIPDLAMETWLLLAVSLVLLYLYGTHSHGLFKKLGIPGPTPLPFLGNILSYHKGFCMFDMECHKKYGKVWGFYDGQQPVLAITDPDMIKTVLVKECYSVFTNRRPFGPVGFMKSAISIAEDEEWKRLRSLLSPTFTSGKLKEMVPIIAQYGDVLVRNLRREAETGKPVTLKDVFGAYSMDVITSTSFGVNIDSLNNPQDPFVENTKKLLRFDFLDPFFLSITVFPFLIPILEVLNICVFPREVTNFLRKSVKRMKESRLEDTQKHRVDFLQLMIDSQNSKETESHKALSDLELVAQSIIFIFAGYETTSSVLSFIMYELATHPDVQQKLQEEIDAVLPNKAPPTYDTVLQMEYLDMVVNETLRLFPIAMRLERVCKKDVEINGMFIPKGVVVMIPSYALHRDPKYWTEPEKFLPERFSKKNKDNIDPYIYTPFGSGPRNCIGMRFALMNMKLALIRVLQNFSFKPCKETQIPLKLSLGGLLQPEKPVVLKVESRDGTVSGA
Chain of Cytochrome P450 2C9 (P11712 whole entry, canonical isoform): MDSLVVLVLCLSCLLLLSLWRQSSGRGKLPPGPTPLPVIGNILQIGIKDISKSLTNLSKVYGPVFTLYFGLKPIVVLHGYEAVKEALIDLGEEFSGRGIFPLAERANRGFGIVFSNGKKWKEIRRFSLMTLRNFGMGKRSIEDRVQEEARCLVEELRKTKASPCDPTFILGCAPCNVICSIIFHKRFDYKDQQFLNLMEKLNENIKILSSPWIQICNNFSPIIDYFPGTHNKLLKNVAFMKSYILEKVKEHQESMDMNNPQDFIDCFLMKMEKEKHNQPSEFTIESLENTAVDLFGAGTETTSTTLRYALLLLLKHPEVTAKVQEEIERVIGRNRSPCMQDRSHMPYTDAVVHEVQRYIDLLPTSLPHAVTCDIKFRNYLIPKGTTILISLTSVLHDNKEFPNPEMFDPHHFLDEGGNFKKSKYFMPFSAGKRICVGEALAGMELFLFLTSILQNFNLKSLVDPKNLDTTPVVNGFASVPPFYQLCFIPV
Chain of Cytochrome P450 2D6 (P10635 whole entry, canonical isoform): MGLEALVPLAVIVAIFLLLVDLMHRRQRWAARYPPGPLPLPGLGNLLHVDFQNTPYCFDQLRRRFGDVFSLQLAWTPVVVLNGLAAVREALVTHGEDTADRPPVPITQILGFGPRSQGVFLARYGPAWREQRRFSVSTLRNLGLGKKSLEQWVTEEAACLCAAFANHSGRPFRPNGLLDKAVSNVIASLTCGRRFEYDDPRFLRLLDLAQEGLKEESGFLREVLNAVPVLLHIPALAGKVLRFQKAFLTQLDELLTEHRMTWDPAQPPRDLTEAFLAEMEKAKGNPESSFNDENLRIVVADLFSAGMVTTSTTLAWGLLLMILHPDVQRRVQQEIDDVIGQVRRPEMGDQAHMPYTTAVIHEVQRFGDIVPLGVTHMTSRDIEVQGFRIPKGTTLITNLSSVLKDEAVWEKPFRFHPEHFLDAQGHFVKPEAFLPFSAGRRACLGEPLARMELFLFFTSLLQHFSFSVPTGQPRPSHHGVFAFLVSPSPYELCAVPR
Chain of CYP2C19 (P33261 whole entry, canonical isoform): as the sequence (P33261 whole entry, canonical isoform) above

CC1(C)CCC(c2ccc(-c3ccc(C4(C(=O)O)CC4)cc3F)cc2)CC1
IC50 [1]: 17 µM | Ratio [2]: Below LLOQ | IC50 [3]: 46 µM | inhibition [4]: 17% | Papp [5]: < 1 ×10⁻⁶ cm/s | IC50 [6]: 84 µM | IC50 [7]: 5.3 µM | IC50 [8]: 13 µM | IC50 [9]: 101 µM | Clearance [10]: 145.8 mL/h | inhibition [11]: 75%

CC(C)(C(=O)O)c1ccc(-c2ccc(C(F)(F)F)cc2)c(F)c1
IC50 [3]: 70.6 µM | inhibition [11]: 58%

CC(C(=O)O)c1ccc(-c2ccc(Cl)cc2)c(F)c1 (configuration not stated)
inhibition [11]: 55%

CC(C(=O)O)c1ccc(-c2ccncc2)c(F)c1 (configuration not stated)
inhibition [11]: 11%

CC(C(=O)O)c1ccc(-c2ccc3c(c2)OCO3)c(F)c1 (configuration not stated)
IC50 [3]: 210 µM | inhibition [11]: 42%

CC(C(=O)O)c1ccc(-c2ccc(O)cc2)c(F)c1 (configuration not stated)
inhibition [11]: 27%

CC(C(=O)O)c1ccc(-c2ccc(Cl)c(Cl)c2)c(F)c1 (configuration not stated)
inhibition at 100 µM [12]: > 50% | IC50 [3]: 75 µM | inhibition [4]: 78% | Papp [5]: > 5 ×10⁻⁶ cm/s | inhibition [11]: 87%

CC(C(=O)O)c1ccc(-c2ccsc2)c(F)c1 (configuration not stated)
inhibition [11]: 40%

COc1ccc(-c2ccc(C(C)C(=O)O)cc2F)cc1 (configuration not stated)
IC50 [3]: 67 µM | Papp [5]: > 5 ×10⁻⁶ cm/s | IC50 [8]: 87 µM | inhibition [11]: 67%

CC(C(N)=O)c1ccc(-c2cc(Cl)cc(Cl)c2)c(F)c1 (configuration not stated)
Ratio [2]: 19% | IC50 [3]: 64 µM | IC50 [9]: 12 µM | Clearance [10]: 193 mL/h | inhibition [11]: 70%

CC(C(=O)O)c1ccc(-c2ccc(C(F)(F)F)cc2)c(Cl)c1 (configuration not stated)
inhibition [13]: 40%

CC(C(=O)O)c1ccc(-c2ccc(C(F)(F)F)cc2)cc1C(F)(F)F (configuration not stated)
inhibition [11]: 57%

C[C@H](C(=O)O)c1ccc(-c2ccccc2)c(F)c1 [ESFLURBIPROFEN]
IC50 [14]: 0.03 µM

O=C(O)C1(c2ccc(-c3ccc(-c4ccc(F)cc4)c(F)c3)c(F)c2)CC1
IC50 [1]: 7 µM | Ratio [2]: 1.8% | IC50 [3]: 57.9 µM | inhibition [4]: 18% | Papp [5]: < 1 ×10⁻⁶ cm/s | IC50 [6]: 38 µM | inhibition [13]: 32% | IC50 [8]: 46 µM | Clearance [10]: 8.1 mL/h | inhibition [11]: 75%

CC(C(=O)O)c1ccc(-c2ccccc2Cl)c(F)c1 (configuration not stated)
inhibition [11]: 13%

O=C(O)C1(c2ccc(-c3ccc(-c4ccc(O)cc4)cc3)c(F)c2)CC1
IC50 [1]: 89 µM | IC50 [3]: 31.6 µM | inhibition [4]: < 1% | Papp [5]: > 5 ×10⁻⁶ cm/s | IC50 [7]: 21.5 µM | IC50 [8]: 35 µM | IC50 [9]: 409 µM | inhibition [11]: 99%

O=C(O)C1(c2ccc(-c3csc4ccccc34)c(F)c2)CC1
IC50 [1]: 19 µM | Ratio [2]: 2.6% | IC50 [3]: 96.3 µM | inhibition [4]: < 1% | Papp [5]: > 5 ×10⁻⁶ cm/s | Clearance [10]: 113.6 mL/h | inhibition [11]: 49%

O=C(O)C1(c2ccc(-c3ccc(OC4CCOCC4)cc3)c(F)c2)CC1
Ratio [2]: 1.1% | Clearance [10]: 70.5 mL/h | inhibition [11]: 28%

CC(C(=O)O)c1ccc(-c2ccc(C(F)(F)F)cc2)cc1 (configuration not stated)
inhibition [11]: 2%

O=C(O)C1(c2ccc(-c3ccccc3)c(F)c2)CC1
IC50 [1]: 83 µM | Ratio [2]: 2.3% | inhibition [4]: 26% | Papp [5]: > 5 ×10⁻⁶ cm/s | Clearance [10]: 9.8 mL/h | inhibition [11]: 40%

CC(C(=O)O)c1ccc(-c2ccc(-c3ccc(O)cc3)cc2)c(F)c1 (configuration not stated)
IC50 [1]: 4.7 µM | Ratio [2]: 1.1% | IC50 [3]: 35 µM | inhibition [4]: 17% | Papp [5]: > 5 ×10⁻⁶ cm/s | IC50 [6]: 74 µM | IC50 [8]: 58 µM | Clearance [10]: 85 mL/h | inhibition [11]: 75%

CC(C(=O)O)c1ccc(-c2ccccc2C(F)(F)F)c(F)c1 (configuration not stated)
inhibition [11]: 25%

Cc1ccc(-c2ccc(C(C)C(=O)O)cc2F)cc1 (configuration not stated)
inhibition [11]: 44%

CC(C(=O)O)c1ccc(-c2cccc(Cl)c2)c(F)c1 (configuration not stated)
inhibition [11]: 58%

CC(C(=O)NO)c1ccc(-c2ccc(C(F)(F)F)cc2)c(F)c1 (configuration not stated)
inhibition [11]: 31%

C[C@@H](C(=O)O)c1ccc(-c2ccccc2)c(F)c1 [TARENFLURBIL]
IC50 [3]: 280 µM | IC50 [14]: 44 µM
